Measurements reported in article PMC6279241 (Science signaling, 2018).
Substitutions are numbered along the chain they refer to. Numbered stars: 1 amine (or outer) side, 2 acyl side, 3 side chain; on linkers, the order of the positions; unused ones are H or OH. Bridge positions count the residues as written; N and C are the ends. Square brackets hold non-standard residues; d marks the D form. Peptide text beside a SMILES is read from it. * marks the point of attachment. Leu(3R-OH,Nα-propionyl) = CCC(=O)N[C@H](C(=O)*)[C@H](O)C(C)C; X1 = CC(C)[C@@H](O[*:3])[C@H](N[*:1])C(=O)[*:2]; NMeT = CN[C@H](C(=O)O)[C@@H](C)O; dPhLac = O=C(O)[C@H](O)Cc1ccccc1; NMeA = CN[C@@H](C)C(=O)O; NMeDha = C=C(NC)C(=O)O

Tests used:
Gα13(Q226L) = target: T1, Gα13(Q226L) (Homo sapiens, UniProt Q14344, Q226L); test: SRE; type: cell-based; settings: SRE(L) reporter
T1 sequence (Q14344 1-377 Q226L): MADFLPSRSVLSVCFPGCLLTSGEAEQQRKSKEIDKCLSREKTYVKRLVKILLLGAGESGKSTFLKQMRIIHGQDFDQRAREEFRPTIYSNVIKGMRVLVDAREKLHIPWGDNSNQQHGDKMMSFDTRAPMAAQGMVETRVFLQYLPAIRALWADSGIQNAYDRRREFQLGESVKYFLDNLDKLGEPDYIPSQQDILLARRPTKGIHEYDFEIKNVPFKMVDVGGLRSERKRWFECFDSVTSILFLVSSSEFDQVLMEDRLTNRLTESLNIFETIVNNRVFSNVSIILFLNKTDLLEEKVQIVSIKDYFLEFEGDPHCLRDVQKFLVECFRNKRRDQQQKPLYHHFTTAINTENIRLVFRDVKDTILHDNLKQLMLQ
How it was run: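 SRE(L) promoter-driven firefly luciferase transcriptional reporter activated by constitutively active Gα13. Firefly signal was normalized to co-transfected Renilla luciferase expressed from a constitutive promoter.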

Gαq(Q209L) / Gβγ = target: T2, Gαq(Q209L) / Gβγ (Mus musculus, UniProt P21279, Q209L); test: Co-purification of endogenous Gβγ with affinity-tagged constitutively active Gαq; type: cell-based; settings: FR 1 μM, 24 hours; n=3
T2 sequence (P21279 1-359 Q209L): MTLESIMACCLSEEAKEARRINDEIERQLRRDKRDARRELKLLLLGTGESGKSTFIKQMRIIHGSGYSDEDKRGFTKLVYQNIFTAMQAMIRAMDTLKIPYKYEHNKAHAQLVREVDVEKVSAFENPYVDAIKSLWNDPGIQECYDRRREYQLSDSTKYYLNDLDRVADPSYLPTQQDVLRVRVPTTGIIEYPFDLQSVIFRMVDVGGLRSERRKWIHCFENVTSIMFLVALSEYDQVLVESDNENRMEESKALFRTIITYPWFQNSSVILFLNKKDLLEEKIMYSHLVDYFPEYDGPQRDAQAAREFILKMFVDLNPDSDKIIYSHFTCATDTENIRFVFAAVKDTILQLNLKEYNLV
How it was run: (§1)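 HEK293 cells were transfected with mouse Gαq, either wild type or Q209L. A FLAG-StrepII-StrepII tag flanked by Gly/Ser linkers was inserted between residues 124 and 125. After 24 h, cells got FR (1 μM) or DMSO for 24 h. They were lysed in 50 mM Tris pH 8.0, 100 mM NaCl, 5 mM EDTA, 1 mM MgCl2, 0.5% IGEPAL, ± 1 μM FR. StrepTactin then anti-FLAG purification at 4 °C. Immunoblot for FLAG and Gβ; 3 independent experiments.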

wild type Gαq / Gβγ = target: T3, wild type Gαq / Gβγ (Mus musculus, UniProt P21279); test: Co-purification of endogenous Gβγ with affinity-tagged wild type Gαq; type: cell-based; settings: FR 1 μM, 24 hours; n=3
T3 sequence (P21279 1-359): T2 sequence (P21279 1-359 Q209L) with L209Q
How it was run: as §1

Mel202 cells [1] = test: Flow cytometry of DNA content; type: cell-based, human; settings: Mel202, 3 days
How it was run: (§2)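 Cells were treated with test compound for 3 days, then stained with propidium iodide for DNA content and run on a FACScan flow cytometer. The sub-G1 fraction gave apoptosis; S- and G2/M-phase fractions gave proliferation. Mean ± SEM of 4 experiments. t-tests were corrected with the Holm-Sidak method.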

92.1 cells [2] = test: Immunofluorescence staining of melanocytic markers in 92.1 cells; type: cell-based, human
How it was run: (§3)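 Immunofluorescence for TYR, DCT and PMEL. An equal volume of 2× fixative (PBS, 4% paraformaldehyde, 0.4% glutaraldehyde) was added to cells in growth medium for 15 min at 37 °C. Cells were permeabilized with 0.1% Triton X-100 for 5 min, blocked with 2% fish gelatin, and labelled with Alexa Fluor secondaries. The proportion of marker-positive cells was compared with Fisher's exact test. Representative of 3 experiments.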

OCM-1A cells [3] = test: Flow cytometry of DNA content; type: cell-based, human; settings: 3 days
How it was run: as §2

Gαi/q(Q204L) = Gαi/q(Q204L) (Homo sapiens, UniProt P63096, H188P/K180P/K54R/Q204L/T187Y/V185I/V50I/V72L/Y69F); test: GTP hydrolysis; type: biochemical; settings: FR 25 μM
Gαi/q(Q204L), sequence (P63096 whole entry V50I/K54R/Y69F/V72L/K180P/V185I/T187Y/H188P/Q204L): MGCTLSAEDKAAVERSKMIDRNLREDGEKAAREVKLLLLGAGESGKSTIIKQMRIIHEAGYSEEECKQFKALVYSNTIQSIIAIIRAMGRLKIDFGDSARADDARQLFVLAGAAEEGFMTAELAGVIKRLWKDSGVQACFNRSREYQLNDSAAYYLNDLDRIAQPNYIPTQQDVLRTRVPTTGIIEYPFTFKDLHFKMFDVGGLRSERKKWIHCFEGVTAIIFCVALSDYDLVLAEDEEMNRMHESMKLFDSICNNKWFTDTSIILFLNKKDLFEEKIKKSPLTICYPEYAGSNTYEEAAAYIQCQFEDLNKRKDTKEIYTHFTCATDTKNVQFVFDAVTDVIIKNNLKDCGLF
How it was run: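 His-tagged Gαi/q(Q204L) was expressed in E. coli; it is Gαi1 carrying eight Gαq-type substitutions. The protein (3 μM) was in 50 mM Tris-HCl pH 8.0, 5 mM MgCl2, 1 mM EDTA, 0.5 mM DTT. Reaction started with γ32P-GTP (100 nM final, 100 Ci/mmol); protein was in >10-fold excess. FR (25 μM final) or DMSO was added partway. Aliquots were quenched in 1N formic acid and resolved on PEI-cellulose TLC. Triplicate, ≥3 days, different protein preparations.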

92.1 cells [4] = test: RNA-Seq gene expression in FR-treated 92.1 cells; type: cell-based, human; settings: 92.1, 100 nM FR
OCM-1A cells [5] = test: Quantitative RT-PCR of PRC2-regulated genes in OCM-1A cells; type: cell-based, human; settings: qRT-PCR
OCM-1A cells [6] = test: Cell viability/proliferation; type: cell-based, human; settings: even at 10 μM
How it was run: (§4)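 Water-soluble tetrazolium salt (WST-8) viability assay run per the maker's protocol. Cells were grown in RPMI 1640 with 10% FBS and antibiotics at 37 °C, 5% CO2. Fold-change in viability over time was followed at increasing test compound concentrations, and EC50 was taken from concentration-response data. Mean ± SEM of 4 experiments, each in triplicate.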

Gαq(Q209L) = target: T4, Gαq(Q209L) (Mus musculus, UniProt P21279, Q209L); test: SRE; type: cell-based; settings: read-out: IC50, inhibition of transcriptional reporter driven by constitutively active Gαq; SRE(L) reporter
T4 sequence (P21279 1-359 Q209L): T2 sequence (P21279 1-359 Q209L)
How it was run: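 Firefly luciferase signal from the Gα-driven transcriptional reporter was normalized to co-transfected Renilla luciferase from a constitutive promoter.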

Gα13(Q226L) / LARG-RGS = target: T5, Gα13(Q226L) / LARG-RGS (Homo sapiens, UniProt Q14344, Q226L); type: cell-based; settings: split luciferase
T5 sequence (Q14344 1-377 Q226L): T1 sequence (Q14344 1-377 Q226L)
How it was run: (§5)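 Split click beetle green luciferase in transiently transfected HEK293 cells. The N-terminal fragment sat in the helical-domain αB-αC loop of wild type or Q226L Gα13. The C-terminal fragment was fused to the N-terminus of Gβ1 (with untagged Gγ2 co-transfected) or of the LARG RGS domain. Cells were treated 18 h with test compound or DMSO, then reconstituted luciferase activity was read. Triplicate wells; 3 experiments on different days.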

OCM-1A cells [7] = test: Morphology; type: cell-based, human; settings: 3 days
How it was run: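 Cells were treated with test compound for 3 days and imaged by phase contrast on an inverted microscope with a 10× objective. Representative fields are from one of 3 experiments.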

92.1 cells [8] = test: Melanocytic pigmentation of 92.1 cells; type: cell-based, human; settings: 92.1, 3 days, vs vehicle
How it was run: (§6)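 Cells were treated with test compound for 3 days, then pelleted and examined macroscopically for pigmentation against vehicle (DMSO). Representative images are from one of 3 experiments, each in triplicate.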

Mel202 cells [9] = test: Melanocytic pigmentation of Mel202 cells; type: cell-based, human; settings: Mel202, 3 days, vs vehicle
How it was run: as §6

Gα13(Q226L) / Gβ1γ2 = target: T6, Gα13(Q226L) / Gβ1γ2 (Homo sapiens, UniProt Q14344, Q226L); test: Split-luciferase complementation between Gβ1γ2 and constitutively active Gα13; type: cell-based
T6 sequence (Q14344 1-377 Q226L): T1 sequence (Q14344 1-377 Q226L)
How it was run: as §5

92.1 cells [10] = test: IP1 abundance; type: cell-based, human; settings: 92.1, Gαq(Q209L)-driven
How it was run: (§7)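 Homogeneous IP1 immunoassay (IP-One kit). Seeding was 10,000 Mel202, 20,000 92.1 or 20,000 OCM-1A cells per well. After overnight culture, cells got test compound or DMSO and were incubated until the next day. Stimulation buffer was added for 1 h, then IP1-d2 and anti-IP1 cryptate for 60 min at room temperature. IP1 was read from kit standard curves. Mean ± SEM of 4 experiments, each in triplicate.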

92.1 cells [11] = test: Cell viability/proliferation; type: cell-based, human; settings: read-out: EC50, inhibition of proliferation (viability)
How it was run: as §4

Gαi/q(R54K) [12] = target: Gαi/q(R54K) (Homo sapiens, UniProt P63096, H188P/K180P/T187Y/V185I/V50I/V72L/Y69F); test: Nucleotide exchange; type: biochemical; settings: in vitro
Gαi/q(R54K) (Homo sapiens, UniProt P63096, H188P/K180P/T187Y/V185I/V50I/V72L/Y69F), sequence (P63096 whole entry V50I/Y69F/V72L/K180P/V185I/T187Y/H188P): as the sequence (P63096 whole entry V50I/K54R/Y69F/V72L/K180P/V185I/T187Y/H188P/Q204L) above, with R54K, L204Q counted along it

Gαi/q(R54K) [13] = test: Attenuation of cannabinoid receptor-evoked inhibition of forskolin-induced cAMP; type: cell-based; settings: Neuro2A
OCM-1A cells [14] = test: IP1 abundance; type: cell-based, human; settings: BRAF(V600E)-driven
How it was run: as §7

wild type Gα13 / Gβ1γ2 = wild type Gα13 / Gβ1γ2 (Homo sapiens, UniProt Q14344); test: Split-luciferase complementation between Gβ1γ2 and wild type Gα13; type: cell-based
wild type Gα13 / Gβ1γ2, sequence (P59768 2-68): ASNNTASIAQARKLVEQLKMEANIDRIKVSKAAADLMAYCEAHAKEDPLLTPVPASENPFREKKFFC
wild type Gα13 / Gβ1γ2, sequence (P62873 whole entry, further chain): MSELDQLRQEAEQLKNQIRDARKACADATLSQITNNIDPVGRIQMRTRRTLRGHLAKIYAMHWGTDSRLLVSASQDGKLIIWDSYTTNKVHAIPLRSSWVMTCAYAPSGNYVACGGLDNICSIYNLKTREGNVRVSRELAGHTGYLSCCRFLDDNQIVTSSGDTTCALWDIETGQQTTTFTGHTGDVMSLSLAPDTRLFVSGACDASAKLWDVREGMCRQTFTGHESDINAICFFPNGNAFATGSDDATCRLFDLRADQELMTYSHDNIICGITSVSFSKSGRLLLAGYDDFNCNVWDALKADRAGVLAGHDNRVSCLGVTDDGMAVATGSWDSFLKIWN
wild type Gα13 / Gβ1γ2, sequence (Q14344 whole entry): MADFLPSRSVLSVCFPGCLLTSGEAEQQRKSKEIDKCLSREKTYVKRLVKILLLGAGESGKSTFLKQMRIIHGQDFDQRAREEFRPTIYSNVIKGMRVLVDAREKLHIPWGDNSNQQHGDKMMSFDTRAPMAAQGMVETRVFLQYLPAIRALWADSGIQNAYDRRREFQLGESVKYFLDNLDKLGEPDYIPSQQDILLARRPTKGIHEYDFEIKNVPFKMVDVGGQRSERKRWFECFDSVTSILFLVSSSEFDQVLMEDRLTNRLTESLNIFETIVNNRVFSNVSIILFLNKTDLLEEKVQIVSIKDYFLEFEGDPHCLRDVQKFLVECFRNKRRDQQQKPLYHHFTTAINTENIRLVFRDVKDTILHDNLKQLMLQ
How it was run: as §5

Mel202 cells [15] = test: Immunofluorescence staining of melanocytic markers in Mel202 cells; type: cell-based, human
How it was run: as §3

Mel202 cells [16] = test: Cell viability/proliferation; type: cell-based, human; settings: read-out: EC50, inhibition of proliferation (viability)
How it was run: as §4

92.1 cells [17] = test: Flow cytometry of DNA content; type: cell-based, human; settings: 92.1, 3 days
How it was run: as §2

Mel202 cells [18] = test: IP1 abundance; type: cell-based, human; settings: Mel202, Gαq(Q209L)-driven
How it was run: as §7

Gαi/q = test: Attenuation of cannabinoid receptor-evoked inhibition of forskolin-induced cAMP; type: cell-based; settings: read-out: IC50, attenuation of Gαi/q-mediated inhibition of forskolin-induced cAMP accumulation; Neuro2A, cannabinoid type 1 receptors, WIN 55,212-2

C=C1C(=O)N[C@@H](C)C(=O)N(C)[C@@H](C)C(=O)N[C@@H]([C@H](OC(=O)[C@@H](NC(=O)CC)[C@H](O)C(C)C)C(C)C)C(=O)N(C)[C@@H]([C@@H](C)OC)C(=O)O[C@H](C(C)C)[C@H](NC(C)=O)C(=O)O[C@H](Cc2ccccc2)C(=O)N1C [FR, FR900359] (Ac-[X1][dPhLac][NMeDha]A[NMeA][X1](Leu(3R-OH,Nα-propionyl))[NMeT](Me); ester 1-C)
Effect on transcriptional reporter driven by constitutively active Gα13 (Gα13(Q226L)): no effect | Increase of association between Gβγ and affinity-tagged constitutively active Gαq (co-purification) (Gαq(Q209L) / Gβγ): 9 fold | Increase of association between Gβγ and affinity-tagged wild type Gαq (co-purification) (wild type Gαq / Gβγ): 19 fold | Apoptosis (increased fraction of sub-G1/G0 cells) (Mel202 cells [1]): induced | Cell cycle inhibition (decreased fraction of S- or G2/M-phase cells) (Mel202 cells [1]): induced | Increase in proportion of DCT-positive cells (92.1 cells [2]): 3.5 fold | Increase in proportion of PMEL-positive cells (92.1 cells [2]): 6.8 fold | Effect on cell cycle and apoptosis (OCM-1A cells [3]): no effect | Correction of GTP hydrolysis defect of Gαi/q(Q204L) (Gαi/q(Q204L)): not corrected | Decrease in expression of BBC3/PUMA (92.1 cells [4]): 3.5 fold | Decrease in expression of PMAIP1/NOXA (92.1 cells [4]): 2.5 fold | Decrease in expression of p21CIP1 (CDKN1A) (92.1 cells [4]): 3.0 fold | Expression of PRC2-regulated genes (OCM-1A cells [5]): unaffected | Effect on proliferation (OCM-1A cells [6]): no effect | IC50 (Gαq(Q209L)): 1 nM | Effect on interaction between constitutively active Gα13 and RGS domain of LARG (Gα13(Q226L) / LARG-RGS): lack of effect | Morphological changes (OCM-1A cells [7]): no effect | Melanocytic pigmentation (92.1 cells [8]): increased | Melanocytic pigmentation (Mel202 cells [9]): increased | Effect on interaction between constitutively active Gα13(Q226L) and Gβ1γ2 (Gα13(Q226L) / Gβ1γ2): lack of effect | Reduction of IP1 abundance (92.1 cells [10]): > 50 fold | EC50 (92.1 cells [11]): 2 nM | Fold less potent toward Gαi/q(R54K) than Gαi/q (nucleotide exchange) (Gαi/q(R54K) [12]): > 10 fold | Fold less potent toward Gαi/q(R54K) than Gαi/q (cAMP signaling in cells) (Gαi/q(R54K) [13]): ~ 30 fold | IC50 (Gαi/q(R54K) [13]; read-out: IC50, attenuation of Gαi/q(R54K)-mediated inhibition of forskolin-induced cAMP accumulation, cannabinoid type 1 receptors, WIN 55,212-2): ~800 nM | Reduction of IP1 abundance (OCM-1A cells [14]): ~ 2 fold | Effect on interaction between wild type Gα13 and Gβ1γ2 (wild type Gα13 / Gβ1γ2): lack of effect | Increase in proportion of DCT-positive cells (Mel202 cells [15]): 1.6 fold | Increase in proportion of PMEL-positive cells (Mel202 cells [15]): 3.9 fold | Increase in proportion of TYR-positive cells (Mel202 cells [15]): 1.8 fold | EC50 (Mel202 cells [16]): 6 nM | Apoptosis (increased fraction of sub-G1/G0 cells) (92.1 cells [17]): induced | Cell cycle inhibition (decreased fraction of S- or G2/M-phase cells) (92.1 cells [17]): induced | Reduction of IP1 abundance (Mel202 cells [18]): > 50 fold | IC50 (Gαi/q): 25 nM
